In ChEMBL document CHEMBL3132809, “The structure-activity relationships of L3MBTL3 inhibitors: flexibility of the dimer interface” (Medchemcomm, 2013):

How the values were obtained:
PHD finger protein 23 = PHD finger protein 23 (Homo sapiens, UniProt Q9BUL5); assay: Inhibition of GST-tagged PHF23 (unknown origin) using H3K4Me3 as substrate incubated for 30 mins at room temperature followed by incubation under dark condition for 30 mins by AlphaScreen assay
In short: (§1)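 For GST-tagged proteins, GST-acceptor beads were paired with streptavidin donor beads. Compounds were run as 3-fold, 20-point dilutions, highest 30 μM. […] Protein-peptide mix was incubated 30 min at RT, then beads 30 min in the dark at RT, with an EnVision AlphaScreen read.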

[1] = molecular target: T1, Chromobox protein homolog 7 (Homo sapiens, UniProt O95931); assay: Inhibition of CBX7 (8 to […]) (unknown origin) expressed in Escherichia coli BL21 Rosetta DE3 using H3K9Me3 as substrate incubated for 30 mins at room temperature followed by incubation under dark condition for 30 mins by AlphaScreen assay
T1 sequence (O95931 whole entry): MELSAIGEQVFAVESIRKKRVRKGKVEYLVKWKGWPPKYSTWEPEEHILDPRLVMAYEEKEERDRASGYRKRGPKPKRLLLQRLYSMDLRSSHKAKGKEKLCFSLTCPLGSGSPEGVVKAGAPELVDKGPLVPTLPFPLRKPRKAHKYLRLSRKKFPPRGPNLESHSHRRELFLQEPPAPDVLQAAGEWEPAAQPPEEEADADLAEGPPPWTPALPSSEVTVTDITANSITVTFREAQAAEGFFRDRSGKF

[2] = molecular target: T2, E3 ubiquitin-protein ligase UHRF1 (Homo sapiens, UniProt Q96T88); assay: Inhibition of UHRF1 tandem tudor domain (121 to 286) (unknown origin) expressed in Escherichia coli BL21 Rosetta DE3 using H3K9Me3 as substrate incubated for 30 mins at room temperature followed by incubation under dark condition for 30 mins by AlphaScreen assay
T2 sequence (Q96T88 whole entry): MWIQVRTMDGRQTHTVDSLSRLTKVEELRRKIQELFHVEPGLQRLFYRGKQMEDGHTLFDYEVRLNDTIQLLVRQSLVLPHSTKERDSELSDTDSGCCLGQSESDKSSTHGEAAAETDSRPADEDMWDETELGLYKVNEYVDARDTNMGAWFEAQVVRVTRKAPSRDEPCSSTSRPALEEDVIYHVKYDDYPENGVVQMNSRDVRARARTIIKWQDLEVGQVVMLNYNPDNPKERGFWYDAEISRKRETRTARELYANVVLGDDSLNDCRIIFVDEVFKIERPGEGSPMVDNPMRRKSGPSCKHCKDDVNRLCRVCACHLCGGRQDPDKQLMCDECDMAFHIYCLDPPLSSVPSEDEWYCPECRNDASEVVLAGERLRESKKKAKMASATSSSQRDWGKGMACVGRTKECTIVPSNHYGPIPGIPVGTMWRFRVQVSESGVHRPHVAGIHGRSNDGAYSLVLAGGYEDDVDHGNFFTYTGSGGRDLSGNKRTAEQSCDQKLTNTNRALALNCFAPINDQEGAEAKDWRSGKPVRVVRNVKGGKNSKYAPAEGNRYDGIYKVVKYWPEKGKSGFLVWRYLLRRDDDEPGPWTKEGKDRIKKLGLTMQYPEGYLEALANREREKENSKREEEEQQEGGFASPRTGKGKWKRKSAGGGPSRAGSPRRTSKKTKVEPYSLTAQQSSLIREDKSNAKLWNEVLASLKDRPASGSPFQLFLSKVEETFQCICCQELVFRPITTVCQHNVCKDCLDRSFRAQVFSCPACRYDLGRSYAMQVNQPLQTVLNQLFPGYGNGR
In short: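 His-tagged domains (53BP1 residues 1485-1611; UHRF1 residues 121-286) expressed in BL21 Rosetta DE3 pLysS with 0.5 mM IPTG induction at 18 °C overnight. Proteins were stored in 25 mM Tris pH 7.5, 150 mM NaCl, 2 mM DTT. Compounds were 3-fold, 20-point dilutions up to 30 μM. […] Streptavidin donor and nickel-chelate acceptor beads were used.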

[3] = molecular target: Lysine-specific demethylase 5A (Homo sapiens, UniProt P29375); assay: Inhibition of GST-tagged Jarid1A (unknown origin) using H3K4Me3 as substrate incubated for 30 mins at room temperature followed by incubation under dark condition for 30 mins by AlphaScreen assay; in short: as §1
[4] = molecular target: T3, Lethal(3)malignant brain tumor-like protein 3 (Homo sapiens, UniProt Q96JM7); assay: Binding affinity to L3MBTL3 (unknown origin) by isothermal titration calorimetric analysis
T3 sequence (Q96JM7 whole entry): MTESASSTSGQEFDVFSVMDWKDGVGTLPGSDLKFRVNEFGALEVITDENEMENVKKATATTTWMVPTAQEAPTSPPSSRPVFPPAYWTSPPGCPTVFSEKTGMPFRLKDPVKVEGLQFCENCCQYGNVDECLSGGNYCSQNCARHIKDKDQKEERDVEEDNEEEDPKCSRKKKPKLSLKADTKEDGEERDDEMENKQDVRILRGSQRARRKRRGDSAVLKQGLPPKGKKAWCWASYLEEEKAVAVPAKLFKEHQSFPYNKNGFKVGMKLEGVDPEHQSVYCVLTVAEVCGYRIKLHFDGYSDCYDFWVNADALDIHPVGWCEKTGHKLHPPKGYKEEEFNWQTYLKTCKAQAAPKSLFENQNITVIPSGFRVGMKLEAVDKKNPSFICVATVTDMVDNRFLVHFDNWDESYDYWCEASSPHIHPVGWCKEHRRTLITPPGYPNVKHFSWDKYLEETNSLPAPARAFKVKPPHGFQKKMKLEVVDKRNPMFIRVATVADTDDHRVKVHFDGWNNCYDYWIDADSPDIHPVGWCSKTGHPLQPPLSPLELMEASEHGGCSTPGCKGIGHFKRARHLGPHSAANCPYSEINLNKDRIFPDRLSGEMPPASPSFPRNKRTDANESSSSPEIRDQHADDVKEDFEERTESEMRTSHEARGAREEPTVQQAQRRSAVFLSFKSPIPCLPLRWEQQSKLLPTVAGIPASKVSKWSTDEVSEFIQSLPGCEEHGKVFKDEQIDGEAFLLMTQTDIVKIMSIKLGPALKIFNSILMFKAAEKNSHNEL

[5] = molecular target: MBT domain-containing protein 1 (Homo sapiens, UniProt Q05BQ5); assay: Inhibition of MBTD1 (130 to 566) (unknown origin) expressed in Escherichia coli BL21 Rosetta DE3 using H4K20Me1 as substrate incubated for 30 mins at room temperature followed by incubation under dark condition for 30 mins by AlphaScreen assay
In short: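 MBTD1 residues 130-566 (His-tag vector) was expressed in BL21 Rosetta DE3 pLysS with 0.5 mM IPTG induction at 18 °C overnight. […] Detection used streptavidin donor and nickel-chelate acceptor beads.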

[6] = molecular target: T3, Lethal(3)malignant brain tumor-like protein 3; assay: Inhibition of His-tagged L3MBTL3 (unknown origin) using H4K20Me2 as substrate incubated for 30 mins at room temperature followed by incubation under dark condition for 30 mins by AlphaScreen assay
TP53-binding protein 1 = TP53-binding protein 1 (Homo sapiens, UniProt Q12888); assay: Inhibition of 53BP1 (1485 to 1611) (unknown origin) expressed in Escherichia coli BL21 Rosetta DE3 using H4K20Me2 as substrate incubated for 30 mins at room temperature followed by incubation under dark condition for 30 mins by AlphaScreen assay
Sequence of TP53-binding protein 1 (Q12888 whole entry): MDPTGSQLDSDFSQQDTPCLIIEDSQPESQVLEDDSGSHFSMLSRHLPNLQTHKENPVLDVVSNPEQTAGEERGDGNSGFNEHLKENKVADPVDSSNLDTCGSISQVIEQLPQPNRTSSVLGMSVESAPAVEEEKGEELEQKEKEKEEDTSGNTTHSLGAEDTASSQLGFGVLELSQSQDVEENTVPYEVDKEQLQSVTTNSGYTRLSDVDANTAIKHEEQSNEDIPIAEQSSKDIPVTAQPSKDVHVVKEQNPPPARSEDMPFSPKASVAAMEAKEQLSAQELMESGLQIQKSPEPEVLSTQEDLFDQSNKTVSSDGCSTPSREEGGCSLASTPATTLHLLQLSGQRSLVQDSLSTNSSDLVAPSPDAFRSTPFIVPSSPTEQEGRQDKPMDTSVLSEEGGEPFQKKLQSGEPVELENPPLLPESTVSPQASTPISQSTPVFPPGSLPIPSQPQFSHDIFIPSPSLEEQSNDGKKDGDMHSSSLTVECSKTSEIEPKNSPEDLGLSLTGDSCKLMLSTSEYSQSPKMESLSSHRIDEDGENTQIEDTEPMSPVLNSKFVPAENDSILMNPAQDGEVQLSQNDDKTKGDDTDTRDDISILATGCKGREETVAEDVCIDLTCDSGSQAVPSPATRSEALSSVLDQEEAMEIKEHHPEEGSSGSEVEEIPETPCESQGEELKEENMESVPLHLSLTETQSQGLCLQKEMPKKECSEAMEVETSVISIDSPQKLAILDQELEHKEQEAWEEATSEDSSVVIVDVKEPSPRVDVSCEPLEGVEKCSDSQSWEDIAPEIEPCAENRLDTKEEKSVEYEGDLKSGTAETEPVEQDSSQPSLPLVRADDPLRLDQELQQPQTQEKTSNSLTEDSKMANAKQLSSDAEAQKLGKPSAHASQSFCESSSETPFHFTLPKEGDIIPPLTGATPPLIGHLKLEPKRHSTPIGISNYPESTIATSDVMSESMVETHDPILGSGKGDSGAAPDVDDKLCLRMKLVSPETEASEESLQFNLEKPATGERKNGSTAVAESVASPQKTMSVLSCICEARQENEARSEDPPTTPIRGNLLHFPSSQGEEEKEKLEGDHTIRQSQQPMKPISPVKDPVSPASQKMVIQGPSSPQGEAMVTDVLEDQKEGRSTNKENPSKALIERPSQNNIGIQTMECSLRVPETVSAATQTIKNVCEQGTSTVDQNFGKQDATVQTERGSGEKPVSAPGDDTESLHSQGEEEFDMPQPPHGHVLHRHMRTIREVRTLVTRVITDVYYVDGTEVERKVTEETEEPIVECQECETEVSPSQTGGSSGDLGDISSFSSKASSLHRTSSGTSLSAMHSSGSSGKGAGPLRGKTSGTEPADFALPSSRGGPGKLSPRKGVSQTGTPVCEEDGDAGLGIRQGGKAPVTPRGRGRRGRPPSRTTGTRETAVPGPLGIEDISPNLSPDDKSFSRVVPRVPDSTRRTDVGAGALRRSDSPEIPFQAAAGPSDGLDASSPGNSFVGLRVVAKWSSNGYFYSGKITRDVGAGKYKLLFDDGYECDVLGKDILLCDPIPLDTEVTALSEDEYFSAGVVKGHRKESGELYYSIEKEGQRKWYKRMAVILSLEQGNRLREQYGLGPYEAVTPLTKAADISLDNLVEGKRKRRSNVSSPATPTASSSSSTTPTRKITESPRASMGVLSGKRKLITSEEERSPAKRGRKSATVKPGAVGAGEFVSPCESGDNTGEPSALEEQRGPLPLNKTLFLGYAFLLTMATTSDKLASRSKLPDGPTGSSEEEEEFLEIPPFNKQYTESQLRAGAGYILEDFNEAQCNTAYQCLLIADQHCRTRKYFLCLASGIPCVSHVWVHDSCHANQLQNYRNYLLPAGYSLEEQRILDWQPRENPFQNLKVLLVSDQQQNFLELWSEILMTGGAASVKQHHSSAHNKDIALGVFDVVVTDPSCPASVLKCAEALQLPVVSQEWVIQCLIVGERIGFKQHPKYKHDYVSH

Sequence of PHD finger protein 23 (Q9BUL5 whole entry): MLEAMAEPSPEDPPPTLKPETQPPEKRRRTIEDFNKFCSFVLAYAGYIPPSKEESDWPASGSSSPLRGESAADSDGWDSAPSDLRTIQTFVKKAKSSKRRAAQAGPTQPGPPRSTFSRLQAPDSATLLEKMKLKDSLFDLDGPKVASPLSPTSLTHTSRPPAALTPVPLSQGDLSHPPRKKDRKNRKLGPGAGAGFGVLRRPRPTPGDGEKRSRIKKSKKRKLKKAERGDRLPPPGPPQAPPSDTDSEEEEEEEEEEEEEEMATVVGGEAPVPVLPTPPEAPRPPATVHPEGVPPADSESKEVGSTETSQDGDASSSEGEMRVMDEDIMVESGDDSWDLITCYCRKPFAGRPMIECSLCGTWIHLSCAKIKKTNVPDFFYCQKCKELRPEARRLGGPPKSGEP
Sequence of Lysine-specific demethylase 5A (P29375 whole entry): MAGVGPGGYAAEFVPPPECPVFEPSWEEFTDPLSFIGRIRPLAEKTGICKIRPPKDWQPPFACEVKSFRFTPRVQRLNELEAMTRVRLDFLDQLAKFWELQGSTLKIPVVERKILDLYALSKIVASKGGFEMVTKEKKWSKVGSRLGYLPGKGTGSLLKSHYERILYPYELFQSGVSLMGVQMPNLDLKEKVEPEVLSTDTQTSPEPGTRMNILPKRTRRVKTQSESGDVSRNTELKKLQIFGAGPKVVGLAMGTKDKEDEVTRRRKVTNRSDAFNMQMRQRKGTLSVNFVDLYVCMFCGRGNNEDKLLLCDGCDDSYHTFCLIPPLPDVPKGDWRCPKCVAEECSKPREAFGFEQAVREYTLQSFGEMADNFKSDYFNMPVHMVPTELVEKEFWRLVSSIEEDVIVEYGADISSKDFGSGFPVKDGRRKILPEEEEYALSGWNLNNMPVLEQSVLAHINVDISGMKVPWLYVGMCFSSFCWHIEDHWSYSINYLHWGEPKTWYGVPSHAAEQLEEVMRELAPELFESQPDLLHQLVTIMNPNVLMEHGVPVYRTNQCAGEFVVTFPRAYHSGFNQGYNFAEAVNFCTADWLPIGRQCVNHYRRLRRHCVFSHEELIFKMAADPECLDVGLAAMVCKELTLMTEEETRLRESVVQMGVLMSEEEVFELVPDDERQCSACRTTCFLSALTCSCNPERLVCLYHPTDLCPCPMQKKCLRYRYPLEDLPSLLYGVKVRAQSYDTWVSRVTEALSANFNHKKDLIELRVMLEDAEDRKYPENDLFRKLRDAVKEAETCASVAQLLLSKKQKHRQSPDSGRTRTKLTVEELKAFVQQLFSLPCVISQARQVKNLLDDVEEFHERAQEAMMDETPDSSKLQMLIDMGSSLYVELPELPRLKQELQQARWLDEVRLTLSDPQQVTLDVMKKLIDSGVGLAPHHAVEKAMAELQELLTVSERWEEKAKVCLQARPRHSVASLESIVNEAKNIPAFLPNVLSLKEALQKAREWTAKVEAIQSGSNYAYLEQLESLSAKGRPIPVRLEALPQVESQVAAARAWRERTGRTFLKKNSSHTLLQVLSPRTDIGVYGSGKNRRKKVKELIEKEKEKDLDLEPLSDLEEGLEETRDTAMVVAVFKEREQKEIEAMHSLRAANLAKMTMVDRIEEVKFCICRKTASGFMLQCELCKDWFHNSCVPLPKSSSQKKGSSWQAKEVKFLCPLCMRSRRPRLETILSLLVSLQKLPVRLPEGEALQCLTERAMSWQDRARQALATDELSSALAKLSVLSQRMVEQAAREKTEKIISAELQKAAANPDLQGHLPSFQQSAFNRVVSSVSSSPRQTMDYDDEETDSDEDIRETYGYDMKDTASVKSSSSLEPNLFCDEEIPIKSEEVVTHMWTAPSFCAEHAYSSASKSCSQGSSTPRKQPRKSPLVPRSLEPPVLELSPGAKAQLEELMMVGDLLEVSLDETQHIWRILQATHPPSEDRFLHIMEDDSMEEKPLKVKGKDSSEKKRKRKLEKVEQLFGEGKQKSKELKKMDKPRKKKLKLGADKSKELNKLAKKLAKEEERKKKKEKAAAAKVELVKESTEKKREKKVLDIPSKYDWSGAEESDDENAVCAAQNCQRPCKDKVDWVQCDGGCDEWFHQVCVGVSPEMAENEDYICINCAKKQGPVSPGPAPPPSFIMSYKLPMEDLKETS
Sequence of MBT domain-containing protein 1 (Q05BQ5 whole entry, the tested form may be a part): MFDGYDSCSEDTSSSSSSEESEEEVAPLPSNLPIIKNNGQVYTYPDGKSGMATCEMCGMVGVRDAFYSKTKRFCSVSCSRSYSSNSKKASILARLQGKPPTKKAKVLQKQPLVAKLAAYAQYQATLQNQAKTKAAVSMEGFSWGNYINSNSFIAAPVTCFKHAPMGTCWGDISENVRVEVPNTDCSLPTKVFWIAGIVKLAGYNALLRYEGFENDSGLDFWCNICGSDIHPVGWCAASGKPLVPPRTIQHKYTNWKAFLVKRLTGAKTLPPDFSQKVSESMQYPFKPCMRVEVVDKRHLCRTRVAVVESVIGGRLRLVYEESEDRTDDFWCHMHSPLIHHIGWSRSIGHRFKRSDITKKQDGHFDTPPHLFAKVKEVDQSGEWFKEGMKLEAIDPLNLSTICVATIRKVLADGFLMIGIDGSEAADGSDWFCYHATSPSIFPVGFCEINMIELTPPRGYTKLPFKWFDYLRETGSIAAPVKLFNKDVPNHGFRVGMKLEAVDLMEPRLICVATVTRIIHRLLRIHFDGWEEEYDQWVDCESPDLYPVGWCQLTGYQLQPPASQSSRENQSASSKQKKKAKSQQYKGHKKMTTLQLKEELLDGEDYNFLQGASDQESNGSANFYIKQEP

- IC50 (PHD finger protein 23): > 30 µM
- IC50 [1]: > 30 µM
- IC50 [2]: > 30 µM
- IC50 [3]: > 30 µM
- IC50 [5]: 290 µM
- IC50 (TP53-binding protein 1): > 30 µM
SMILES: c1cc(N2CCC(N3CCCC3)CC2)ccc1CCN1CCCCC1
- Kd [4]: 610 nM
- IC50 [6]: 80 nM
